{"data": "Results gathered from unrelated publications", "effect on": "cell growth or viability"}
{"Compound": "COc1cc(N2CCC(N3CCN(C)CC3)CC2)ccc1Nc1ncc(Cl)c(Nc2ccccc2S(=O)(=O)C(C)C)n1", "cell line": "BJ", "setting": "72 h", "IC50": "0.9 µM"}
{"Compound": "C[C@H]1[C@@H](O)O[C@@H]2O[C@@]3(C)CC[C@H]4[C@H](C)CC[C@@H]1[C@@]24OO3", "cell line": "IOSE-144", "assay": "CCK-8", "setting": "48 h", "IC50": "> 50 µM"}
{"Compound": "Oc1ccc(-c2ccc3cc(O)ccc3c2)c(O)c1", "cell line": "CHL", "assay": "MTT", "setting": "24 h", "IC50": "119 µg/mL"}
{"Compound": "C[C@@H](Oc1cc(-c2cnn(C3CCNCC3)c2)cnc1N)c1c(Cl)ccc(F)c1Cl", "cell line": "BJ", "setting": "72 h", "IC50": "2.11 µM"}
{"Compound": "COc1cccc2c1C(=O)c1c(O)c3c(c(O)c1C2=O)C[C@@](O)(C(=O)CO)C[C@@H]3O[C@H]1C[C@H](N)[C@H](O)[C@H](C)O1", "cell line": "4T1.2", "assay": "MTT", "setting": "48 h", "IC50": "0.272 µg/mL"}
{"Compound": "O=C1NC(=O)[C@@H](c2cn3c4c(cccc24)CCC3)[C@@H]1c1c[nH]c2ccccc12", "cell line": "SW-1736", "assay": "MTT", "setting": "72 h", "IC50": "0.11 µM"}
{"Compound": "COc1cc2nccc(Oc3ccc(NC(=O)C4(C(=O)Nc5ccc(F)cc5)CC4)cc3)c2cc1OC", "cell line": "BJ", "setting": "72 h", "IC50": "4.52 µM"}
{"Compound": "O=C(N/N=C/c1c(O)ccc2ccccc12)c1cc(-c2ccc3ccccc3c2)n[nH]1", "cell line": "1205Lu", "assay": "MTS", "setting": "48 h", "IC50": "5.8 µM"}
{"Compound": "COc1cc(Nc2nccc(-c3cnn4nc(OC)ccc34)n2)cc(C(F)(F)F)c1", "cell line": "HuTu80", "assay": "ATP luminescence", "IC50": "0.15 µM"}
{"Compound": "Oc1ccc(Nc2nc(-c3ccc(Cl)cc3)cs2)cc1", "cell line": "1205Lu", "assay": "MTS", "setting": "72 h", "IC50": "71.8 µM"}
{"Compound": "CN(C)C/C=C/C(=O)Nc1cc2c(Nc3ccc(F)c(Cl)c3)ncnc2cc1O[C@H]1CCOC1", "cell line": "KB-C2", "assay": "MTT", "setting": "72 h", "IC50": "4.9 µM"}
